Screening data (PubChem BioAssay)
SENP6 block – blocks the human protease SENP6. hit rate 1.8% among 330,000. Recombinant SENP6 catalytic domain, aminoluciferin luminescence. Q9GZR1. inhibition, % at 10 µM;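 active = inhibition above about 50% at the single tested dose, limit read from the data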;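 also: plate controls were DMSO wells with enzyme for no effect and DMSO wells lacking enzyme for full effect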
SENP7 block – blocks the human protease SENP7; hit rate 1.5% among 330,000; inhibition, % at 5 µM; recombinant SENP7, Z-RLRGG-aminoluciferin luminescence, 40 min;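 active = inhibition above about 50% at the single test dose, limit read from the data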;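 also: plate controls were DMSO with enzyme for no effect and no enzyme buffer wells for full effect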
Target sequence (Q9BQF6 706-1050 limits assumed): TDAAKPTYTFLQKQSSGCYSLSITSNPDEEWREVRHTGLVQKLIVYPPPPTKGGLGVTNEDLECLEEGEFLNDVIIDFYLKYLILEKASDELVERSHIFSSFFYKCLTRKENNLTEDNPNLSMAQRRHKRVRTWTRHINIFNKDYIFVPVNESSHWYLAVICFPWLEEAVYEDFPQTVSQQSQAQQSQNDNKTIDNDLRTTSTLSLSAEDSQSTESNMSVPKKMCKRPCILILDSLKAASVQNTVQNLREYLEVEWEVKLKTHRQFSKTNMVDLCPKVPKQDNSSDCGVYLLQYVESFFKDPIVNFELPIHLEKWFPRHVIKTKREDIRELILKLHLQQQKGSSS
HSP90 inh – HSP90 refolding inhibition in rabbit reticulocyte lysate | hit rate 0.91% among 290,000 | inhibition, % at 5.6 µM | luciferase refolding luminescence, 3 h;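 active = inhibition above the screen-wide mean plus 3 SD, computed separately per campaign, cut at about 16% in these data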;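 also: 0% = DMSO wells and 100% = 60 µM geldanamycin wells; inhibitors lower the luminescence because luciferase stays unfolded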
SENP8 block-1 – SENP8 protease inhibition | AID 2540 | hit rate 1.2% among 330,000 | Q96LD8 | purified SENP8, Z-RLRGG-aminoluciferin cleavage, luminescence | inhibition, % at 10 µM; in the data active = inhibition above about 50%
SENP1 FRET inh – SENP1 (human) catalytic domain inhibition; Q9P0U3; recombinant SENP1 catalytic domain, CyPet-SUMO1-YPet FRET cleavage; inhibition, % at 10 µM; hit rate 0.21% among 360,000; AID 624204;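 active = inhibition at least 30% at 10 µM, raw YFP signal under a set limit, fluorescence ratio 0.5 to 1.5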;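 also: 0% = enzyme with DMSO and 100% = no enzyme wells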
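Controls: no-enzyme wells low, DMSO-plus-enzyme wells high control. Test system: human recombinant His6-tagged SENP1 catalytic domain enzyme. Reagent: SFCypet-SUMO1-SFYpet FRET protein substrate, 25 nM final. Doses: one dose per compound, 10 µM, 0.5% DMSO. Detection: FRET, CFP and YFP emission. Timing: 50 min reaction at room temperature.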
SENP8 block-2 – blocks human SENP8 cleavage of Nedd8 substrate; inhibition, % at 20 µM; hit rate 0.64% among 360,000; recombinant SENP8, Nedd8 substrate fluorescence; Q96LD8; in the data active = inhibition mostly above about 40%, no sharp cut-off; inactive = mostly below about 27%
SENP8 conf – confirmation of human SENP8 protease inhibitors; shares compounds with SENP7 block; Recombinant SENP8, Z-RLRGG-aminoluciferin luminescence, 60 min; inhibition, % at 12.5 µM; hit rate 40% among 6,200; AID 488912;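 active = mean inhibition across replicates above about 50%, limit read from the data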
SENP6 conf – human SENP6 inhibition, confirmed; AID 488915; inhibition, % at 12.5 µM; shares compounds with SENP7 block; hit rate 58% among 6,200; recombinant SENP6, Z-RLRGG-aminoluciferin luminescence
SENP7 confirm – human SENP7 inhibition, confirmed; shares compounds with SENP7 block; recombinant SENP7, Z-RLRGG-aminoluciferin luminescence, 40 min; inhibition, % at 12.5 µM; hit rate 69% among 6,200
Casp3 select – caspase-3 inhibition (SENP selectivity assay) | shares compounds with SENP7 block | purified caspase-3, Z-DEVD-aminoluciferin luminescence, 60 min | inhibition, % at 12.5 µM | hit rate 60% among 6,200;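 active = mean inhibition above about 50%, limit read from the data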;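 also: plate controls were enzyme with DMSO for no effect and wells without caspase-3 for full effect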
Target sequence (P42574 28-227 limits assumed): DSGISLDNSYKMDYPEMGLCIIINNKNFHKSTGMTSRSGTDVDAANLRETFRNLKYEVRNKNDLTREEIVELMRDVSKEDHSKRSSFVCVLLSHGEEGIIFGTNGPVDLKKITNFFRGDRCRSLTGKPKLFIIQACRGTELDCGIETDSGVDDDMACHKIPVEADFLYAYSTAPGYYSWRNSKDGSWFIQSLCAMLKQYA
Luc interf – interferes with luciferase luminescence in SENP counter-screen; shares compounds with SENP7 block; Pre-incubated SENP8/Z-RLRGG-aminoluciferin, luciferase luminescence interference; inhibition, % at 12.5 µM; hit rate 39% among 6,200;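 active = mean inhibition above about 50% when retested at one dose, limit read from the data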;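 also: plate controls were DMSO wells with completed reaction for no effect and substrate without enzyme for full effect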
Numbers without * were called inactive; i = inactive; · = no result given. Sampled rows, rich in hits. Any-hit rate of the full collection: about 2.9%.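 The calls were made as follows, unless noted: active = mean inhibition above about 50% in the one-dose retest (limit read from the data); inactive = the rest.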

SMILES	SENP6 block	SENP7 block	HSP90 inh	SENP8 block-1	SENP1 FRET inh	SENP8 block-2	SENP8 conf	SENP6 conf	SENP7 confirm	Casp3 select	Luc interf
O=C(NC(c1ccccc1)c1ccccc1)c1ccc(=O)[nH]n1	2	-4	1	-4	0	10	·	·	·	·	·
COc1ccc(CCNC(=O)c2cc3ccccn3n2)c(OC)c1OC	-14	3	-4	5	0	-1	·	·	·	·	·
COc1ccc(/C=N/Nc2nncc3ccccc23)cc1	99*	97*	1	97*	1	-2	97*	100*	104*	99*	99*
COc1ccc([C@@H]2CC(=O)c3c(O)cc(O)cc3O2)cc1O	28	4	·	15	0	3	·	·	·	·	·
c1ccc(-c2nn3c(-c4ccccc4)nnc3s2)cc1	1	-2	5	-6	-1	3	·	·	·	·	·
COc1ccc(C(=O)Nc2nnc(-c3ccco3)s2)cc1	88*	95*	12	78*	-3	-293	-24	11	43	25	2
O=C(Nc1ccc2[nH]ncc2c1)c1cccc(F)c1	0	1	0	-14	2	15	·	·	·	·	·
O=C(N/N=C/c1ccc[nH]1)c1ccccc1OCc1ccc(F)cc1	4	-2	-2	9	-12	-272	·	·	·	·	·
O/N=C/c1ccccc1OCc1ccccc1F	8	3	-2	-5	-1	10	·	·	·	·	·
COc1cccc(C(=O)NNC(=O)Cc2ccc([N+](=O)[O-])cc2)c1	-13	0	3	-5	1	14	·	·	·	·	·
O=C(Nc1ccc2oc(-c3ccccc3)nc2c1)C1CCCO1 (stereo not given)	43	35	-2	31	0	-427	·	·	·	·	·
CN(CCO)c1nc(N)c2c(N)nc3c(c2c1C#N)CC(=O)N3Cc1cccs1	74*	32	3	-3	-37	-386	-23	-15	-11	-11	-6
CNc1nc(SCc2ccccc2Cl)nc2c1CCCC2	7	4	0	0	-1	10	·	·	·	·	·
COc1cc(Cl)c(NC2=CC(=O)C(=O)c3ccccc32)c(OC)c1	-12	60*	·	75*	-2	i	1	90*	74*	8	0
O=C(N/N=C/c1cc2c(cc1Cl)OCO2)c1ccccn1	66*	2	-3	47	1	-258	0	-6	2	52*	9
O=C(O)c1cccc(N/N=C/c2ccc(F)c(F)c2)c1	101*	2	7	94*	0	-19	99*	99*	102*	86*	98*
Cc1noc(C)c1NC(=O)N(C)C[C@H]1Oc2ccc(NC(=O)Cn3cnnn3)cc2C(=O)N([C@H](C)CO)C[C@@H]1C	-4	1	·	-1	-2	3	·	·	·	·	·
Cn1c(-c2ccc(Br)o2)nc2cc(Br)ccc21	95*	83*	5	85*	-35	-33	8	90*	91*	89*	38
CN(c1ccccc1)S(=O)(=O)c1cccc(NC(=O)c2ccc(=O)[nH]n2)c1	-7	14	·	-8	0	9	·	·	·	·	·
O=C(Nc1ccc2c(c1)OCO2)c1c(F)cccc1F	29	8	4	-7	-2	12	·	·	·	·	·
CCCS/C(N)=N/N=C/c1cc(C)ccc1O	53*	11	0	10	3	32	20	17	59*	20	17
O=C(/C=C/c1ccccc1)c1ccc2c(c1)OCO2	82*	93*	-2	76*	2	12	20	51*	33	28	90*
COc1ccccc1OCCCOc1ccc(/C=C2\SC(=O)NC2=O)cc1OC	61*	-7	-1	41	-25	-80	38	48	48	15	30
COc1ccc(CN2C(=O)Cc3c2nc(N)c2c(N)nc(N4CCOCC4)c(C#N)c32)cc1	66*	27	15	30	-58	-446	-6	-1	-10	1	1
Cc1ccc(C(=O)Nc2ccccc2C(=O)N2CCCCCC2)cc1	-5	-3	-2	-2	0	12	·	·	·	·	·
SMILES	SENP6 block	SENP7 block	HSP90 inh	SENP8 block-1	SENP1 FRET inh	SENP8 block-2	SENP8 conf	SENP6 conf	SENP7 confirm	Casp3 select	Luc interf
CCn1cc(C(=O)N2CCCC(C(=O)c3cccc(C(F)(F)F)c3)C2)cn1 (stereo not given)	·	·	·	·	2	22	·	·	·	·	·
CN1CCN(c2ccc(NC(=O)c3cccs3)cc2)CC1	54*	39	0	28	3	1	25	24	72*	82*	47
FC(F)(F)c1ccccc1NC(=S)Nc1cccc2cnccc12	·	·	1	·	-7	-119	·	·	·	·	·
COc1ccc(-c2cn(CCC(=O)O)c(C)n2)cc1	85*	25	·	81*	2	9	-8	85*	94*	27	40
O=C(O)CN1C(=O)/C(=C\c2cccc(OCc3ccccc3)c2)SC1=S	-12	4	2	-31	1	16	·	·	·	·	·
N/C(=N\OC(=O)CCC1CCCC1)c1ccccn1	87*	68*	3	67*	1	7	82*	80*	95*	91*	83*
O=C(NC(=S)Nc1cccnc1)c1cc2ccccc2o1	28	28	-1	-6	2	18	·	·	·	·	·
C(=N\Nc1nc2ccccc2s1)/c1ccccn1	97*	100*	86*	97*	·	·	100*	101*	104*	99*	40
O=c1[nH]c(N/N=C/c2ccc(O)cc2)nc2ccccc12	75*	51*	1	60*	-128	-336	44	62*	86*	81*	71*
CCOc1ccccc1OCCn1ncc2ccc(OC)c(OC)c2c1=O	-2	-2	-1	-2	3	-12	·	·	·	·	·
Cn1cccc1C(=O)Nc1ccc(N2CCOCC2)cc1	24	62*	·	37	1	16	59*	54*	82*	85*	33
